DENV2 CPE rescue – inhibitors of DENV2 cytopathic effect, primary screen, cell-based, plate reader, single concentration; actives 1.7% (n = 350,000); DENV2-infected cells, cytopathic effect rescue; CPE inhibition, % at 9.99 µM; AID 651640, 2012; in the data active means CPE inhibition above about 20%, passing the limit was not always enough; inconclusive means no clear call, values can overlap the other calls; tested in BHK-21 cells;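 further: 0% = median of neutral control wells and 100% = median of positive control wells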
E-selectin induc – E-selectin induction in HUVECs, primary screen, imaging, HUVEC, immunofluorescence imaging, single point. normalized: neutral wells 0, TNF-alpha wells 100. actives 0.37% (n = 260,000). activation, % at 7.58 µM;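 active means mean E-selectin-positive cell signal at least 10% of the positive control, reached in at least 60% of replicates, without over 20% cell loss; inconclusive means no rule given, readout overlaps actives, possibly toxicity-flagged; inactive means the rest, including those meeting only one limit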
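Material: HUVEC primary endothelial cells; Amount: 3,000 cells per well; Dosing: single concentration; Medium: EGM-2 growth medium on 0.1% gelatin-coated wells; Read-out basis: percent E-selectin-positive cells; Signal: immunofluorescence imaging; Control set: TNF-alpha, DMSO.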
SIRT5 inh – SIRT5 desuccinylase inhibitors, primary screen, biochemical, fluorescence imaging, single point, set 5; NAD-dependent protein deacylase sirtuin-5, mitochondrial (Homo sapiens), Q9NXA8; Purified SirT5, succinyl-peptide AMC, trypsin-coupled fluorescence; inhibition, % at 15 µM; actives 1.1% (n = 330,000); in the data active means inhibition above about 15%; inconclusive means no clear call, values can overlap the other calls
Target sequence (Q9NXA8 whole entry, looked up): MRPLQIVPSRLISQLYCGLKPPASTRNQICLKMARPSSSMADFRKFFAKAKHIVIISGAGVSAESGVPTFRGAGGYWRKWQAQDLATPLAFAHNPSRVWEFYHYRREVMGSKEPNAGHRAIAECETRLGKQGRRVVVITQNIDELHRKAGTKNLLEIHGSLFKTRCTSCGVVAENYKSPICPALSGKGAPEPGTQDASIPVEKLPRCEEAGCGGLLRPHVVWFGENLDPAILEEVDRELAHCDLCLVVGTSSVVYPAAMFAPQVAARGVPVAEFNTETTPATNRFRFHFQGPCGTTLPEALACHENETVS
The depositor's hits bear a star; u = inconclusive; x = no result shown. Most compounds without a hit are left out; they make up all but 2.8% or so of the library.

SMILES	DENV2 CPE rescue	E-selectin induc	SIRT5 inh
Cc1ccc(S(=O)(=O)Nc2ccc3c(c2)C(=O)N([C@H](C)CO)C[C@H](C)[C@@H](CN(C)Cc2ccc(C(F)(F)F)cc2)OCCCC[C@@H](C)O3)cc1	-11.3	x	1.7
Cc1ccc(-c2ccc(C3[C@@H]4CN(S(=O)(=O)c5cccc(C)c5)C[C@H]3N4)cc2)cc1 (stereo partly specified)	3.0	x	28.4*
C[C@@H]1CN([C@@H](C)CO)C(=O)c2cccc(NC(=O)c3nc4ccccc4s3)c2O[C@@H]1CN(C)Cc1ccc(Oc2ccccc2)cc1	-6.5	-3.7	3.8
COc1ccc(S(=O)(=O)N(C)C[C@@H]2Oc3ccc(NC(=O)c4ccncc4)cc3C(=O)N([C@H](C)CO)C[C@@H]2C)cc1	-3.0	17.7	-2.6
N#C[C@@H]1[C@H](c2ccc(C3=CCCC3)cc2)[C@@H](CO)N1C(=O)c1cccc(F)c1	0.5	-0.4	0.0
CO[C@@H]1CN(C)C(=O)c2ccc(NC(=O)C3CCC3)cc2OC[C@@H](C)N(C(=O)CN(C)C)C[C@@H]1C	x	0.5	x
CCNC(=O)C1(C)CCN(Cc2noc(-c3c(C)noc3C)n2)C1 (stereo unspecified)	44.6*	0.2	-3.1
O=C1CN(C(=O)NCC(=O)N[C@H](Cc2ccccc2)C(=O)O)c2ccccc2N1	-9.5	x	-0.3
CN1C[C@@H]2[C@H](c3ccccc31)[C@H](CO)N2C(=O)Nc1ccccc1	x	-0.3	x
COc1ccc(CN(C)C[C@H]2OCCCC[C@@H](C)Oc3ccc(NC(=O)CCC(F)(F)F)cc3C(=O)N([C@@H](C)CO)C[C@@H]2C)cc1	10.8	0.0	-1.0
C[C@H]1CN([C@@H](C)CO)C(=O)c2cccc(NS(C)(=O)=O)c2O[C@@H]1CN(C)Cc1ccncc1	4.3	204.1*	0.1
C[C@H](CO)N1C[C@H](C)[C@H](CN(C)Cc2ccc3c(c2)OCO3)Oc2ccc(NC(=O)Nc3ccc(C(F)(F)F)cc3)cc2CC1=O	53.7*	1.2	-1.2
O=[N+]([O-])c1cccc(/C=C/c2ccccn2)c1	u	x	23.8*
CCC(C)C(CO)NCCCn1cnc2c(SC)ncnc21 (stereo unspecified)	-4.6	0.0	26.2*
O=C(c1cccnc1)N1CC2(C1)[C@@H](c1ccccc1)[C@@H](CO)N2Cc1cccnc1	9.1	0.1	-15.2
CO[C@@H]1CN(C)C(=O)c2ccc(NS(=O)(=O)c3ccccc3C)cc2OC[C@H](C)N(C)C[C@H]1C	-4.4	-0.1	-4.0
C[C@H]1CN([C@@H](C)CO)C(=O)c2cc(NC(=O)NC3CCCCC3)ccc2O[C@H]1CN(C)Cc1ccncc1	24.9*	0.1	-3.0
CN(C)CC#Cc1cccc(-c2nc(C(=O)N3CCN(C)CC3)cc3c2[C@@H](CCO)N(S(=O)C(C)(C)C)C3)c1 (stereo partly specified)	u	x	-8.0
COc1ccccc1-c1cnc2c(c1)C(=O)N([C@H](C)CO)C[C@@H](C)[C@@H](CN(C)C(=O)c1cccnc1)O2	17.3	-0.1	0.6
COc1ccc2c3c([nH]c2c1)[C@H](CO)N(Cc1ccccn1)CC31CN(C(C)=O)C1	46.6*	0.0	x
COc1cc(/C=C/c2cccc[n+]2C)ccc1OCC(=O)Nc1ccccc1	2.9	0.6	0.8
C[C@H]1CN([C@@H](C)CO)C(=O)c2cc(NS(=O)(=O)c3cn(C)cn3)ccc2O[C@H]1CN(C)Cc1ccccc1	11.9	0.0	-1.3
COCC(=O)Nc1ccc2c(c1)C(=O)N(C)C[C@H](OC)[C@H](C)CN(C(=O)CC1CC1)[C@@H](C)CO2	18.1	0.0	4.2
CC(C)NC(=O)N(C)C[C@H]1Oc2ccc(NC(=O)Nc3ccc(C(F)(F)F)cc3)cc2C(=O)N([C@@H](C)CO)C[C@H]1C	-7.5	0.9	x
COc1ccccc1C#Cc1ccc2c(c1)[C@@H]1[C@@H](CCN1C(=O)c1ccc(F)cc1)[C@@H](CO)N2	2.2	0.2	4.8
SMILES	DENV2 CPE rescue	E-selectin induc	SIRT5 inh
COc1ccc(C2/C=C\CN(Cc3ccncc3)CC(=O)N2Cc2ccc(F)cc2)cc1 (stereo unspecified)	6.3	0.6	16.0*
CCC(=O)N(C)C[C@@H]1Oc2ncc(-c3ccc(C#N)cc3)cc2C(=O)N([C@H](C)CO)C[C@@H]1C	70.4*	0.2	-2.0
COc1ccccc1C#Cc1cnc2c(c1)C(=O)N([C@@H](C)CO)C[C@@H](C)[C@@H](CN(C)C(=O)CC1CC1)O2	u	0.9	-1.3
CCCc1cc(=O)oc2c(C)c(OCC(=O)N3C[C@H]4C[C@@H](C3)c3cccc(=O)n3C4)ccc12	28.7*	x	x
C[C@H]1CN([C@@H](C)CO)C(=O)c2ccccc2-c2ccccc2CO[C@H]1CN(C)S(=O)(=O)c1ccsc1	2.5	-0.5	-4.1
O=C(Nc1nnc(SCCC2OCCO2)s1)C1CC(=O)N(c2ccccc2)C1 (stereo unspecified)	6.2	-0.7	-2.2
COc1ccc(CN(C)C[C@H]2OCCCC[C@H](C)Oc3ccc(NC(=O)Nc4ccc(OC)cc4)cc3C(=O)N([C@@H](C)CO)C[C@@H]2C)cc1	u	0.6	-0.1
O=C(C1CCCCC1)N1C[C@H](O)[C@@H](n2cc(C3CC3)nn2)C[C@@H]1c1ccccc1	85.9*	1.1	-0.8
CCC(=O)N(C)C[C@H]1Oc2ncc(C#CCC(C)C)cc2C(=O)N([C@H](C)CO)C[C@@H]1C	-0.6	-0.4	-2.0
CC(=O)Nc1ccc(NC(=O)C(C)OC(=O)C2CCN(S(=O)(=O)c3ccccc3C(F)(F)F)CC2)cc1 (stereo unspecified)	-7.6	3.0	3.8
CCCN1C[C@H](C)[C@H](OC)CN(C)C(=O)c2ccc(NC(=O)c3cccc(OC)c3)cc2OC[C@H]1C	-2.5	-0.3	3.3
O=C(c1cccnc1)C1CCCN(Cc2nc(Cc3ccccc3F)no2)C1 (stereo unspecified)	1.5	x	-0.6
C[C@H](CO)N1C[C@H](C)[C@@H](CN(C)Cc2ccc(Oc3ccccc3)cc2)Oc2c(NC(=O)Nc3ccc(C(F)(F)F)cc3)cccc2C1=O	24.2*	x	2.7
Cc1csc(NC(=O)CCn2c(=O)oc3ccc(Cl)cc32)n1	7.3	x	1.0
C[C@@H]1CCCCO[C@@H](CN(C)C(=O)Nc2ccccc2)[C@H](C)CN([C@@H](C)CO)C(=O)c2cc(NS(=O)(=O)c3ccc(Cl)cc3)ccc2O1	-10.9	x	7.5
COc1ccc(NC(=O)Nc2ccc3c(c2)C(=O)N([C@@H](C)CO)C[C@H](C)[C@H](CN(C)S(=O)(=O)c2ccc(OC)cc2)O3)cc1	-4.7	-0.7	4.0
C[C@@H]1CN([C@@H](C)CO)C(=O)Cc2cc(NC(=O)C3CCCCC3)ccc2O[C@@H]1CN(C)Cc1ccc(C(F)(F)F)cc1	-2.1	0.3	9.3
N#Cc1c(Cl)cccc1N1CCCC1	-0.1	-0.3	-2.4
COC(=O)/C(C#N)=C/N(C)C	-0.5	x	-3.0
C[C@@H]1CN([C@H](C)CO)C(=O)Cc2cc(NC(=O)Nc3cccc4ccccc34)ccc2O[C@@H]1CN(C)Cc1ccc(Cl)c(Cl)c1	-1.5	1.3	1.5
C[C@@H]1CCCCO[C@@H](CN(C)S(=O)(=O)c2ccc(F)cc2)[C@@H](C)CN([C@@H](C)CO)C(=O)c2cc(NC(=O)c3ccccc3)ccc2O1	92.9*	0.0	2.3
Cc1nc2cc(NC(=O)Nc3cccc([N+](=O)[O-])c3)ccc2n1C	34.5*	x	4.0
CC(C)C#Cc1ccc2c(c1)O[C@@H](CN(C)C(=O)c1cccc(F)c1)[C@H](C)CN([C@@H](C)CO)S2(=O)=O	6.4	0.7	4.0

Screening results deposited in PubChem by Broad Institute.
